Assay results from ChEMBL document CHEMBL1127555, “Novel (4-phenylpiperidinyl)- and (4-phenylpiperazinyl)alkyl-spaced esters of 1-phenylcyclopentanecarboxylic acids as potent sigma-selective compounds” (J Med Chem, 1994).
pKi: −log10 of the molar value.

How the values were obtained:
[1] = molecular target: Sigma 2 receptor; experiment: The compound was evaluated for affinity at sigma-2 site by inhibition of [3H]1,3-di(2-tolyl)guanidine (DTG) binding in guinea pig brain; set-up: species or system Cavia porcellus
Summary of the method: (§1)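 Final [3H]DTG 4 nM with varied test concentrations. Incubation 25 °C for 90 min. PEI-soaked GF/B filtration, scintillation counting. Ki from EBDA/LIGAND, at least three determinations in triplicate.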

[2] = Binding affinity for sigma-1 site over dopamine receptor D1 in rat using [3H]SCH-23390 as radioligand
[3] = Binding affinity for sigma-1 site over dopamine (D2) receptor in rat using [3H]spiperone as radioligand
[4] = molecular target: T1, Glutamate NMDA receptor (Rattus norvegicus) (UniProt P35439+Q00959+Q00960+Q00961+Q62645+Q8VHN2+Q9R1M7); experiment: Binding affinity was measured as selectivity for sigma-1 site over N-methyl-D-aspartate (NMDA) receptor in rat using [3H]CGS-19,755 as radioligand at 10 uM
[5] = molecular target: T1, Glutamate NMDA receptor (Rattus norvegicus); experiment: Binding affinity was measured as selectivity for sigma-1 site over phencyclidine (PCP) receptor in rat using [3H]TCP as radioligand at 10 uM
[6] = molecular target: Opioid receptor (Rattus norvegicus) (UniProt P33533+P34975+P33535); experiment: Binding affinity was measured as selectivity for sigma-1 site over opioid receptor in rat using [3H]naloxone as radioligand at 10 uM
[7] = molecular target: T1, Glutamate NMDA receptor (Rattus norvegicus); experiment: Binding affinity was measured against N-methyl-D-aspartate (NMDA) receptor in rat using [3H]CGS-19,755 as radioligand at 10 uM
[8] = molecular target: T2, Muscarinic acetylcholine receptor M1 (Rattus norvegicus, UniProt P08482); experiment: Binding affinity was measured as selectivity for sigma-1 site over muscarinic (M1) receptor in rat
T2 sequence (P08482 whole entry): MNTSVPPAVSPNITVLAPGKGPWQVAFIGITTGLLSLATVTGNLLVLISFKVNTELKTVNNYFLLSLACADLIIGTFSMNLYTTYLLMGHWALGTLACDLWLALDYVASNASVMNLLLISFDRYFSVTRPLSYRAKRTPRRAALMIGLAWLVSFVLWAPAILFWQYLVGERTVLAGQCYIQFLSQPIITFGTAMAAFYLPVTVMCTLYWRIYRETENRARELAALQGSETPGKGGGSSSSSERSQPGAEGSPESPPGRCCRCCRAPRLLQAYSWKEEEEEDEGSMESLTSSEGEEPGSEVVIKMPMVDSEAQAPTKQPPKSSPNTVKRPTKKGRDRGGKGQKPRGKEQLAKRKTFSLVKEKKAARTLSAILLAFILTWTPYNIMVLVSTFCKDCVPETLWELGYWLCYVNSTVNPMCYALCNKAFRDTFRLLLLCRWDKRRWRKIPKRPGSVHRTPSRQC

[9] = molecular target: T3, Muscarinic acetylcholine receptor M2 (Rattus norvegicus) (UniProt P10980); experiment: (§2) Binding affinity was measured as selectivity for sigma 1 site over muscarinic (M2) receptor at 10 uM in rat using [3H]QN as radioligand
T3 sequence (whole entry): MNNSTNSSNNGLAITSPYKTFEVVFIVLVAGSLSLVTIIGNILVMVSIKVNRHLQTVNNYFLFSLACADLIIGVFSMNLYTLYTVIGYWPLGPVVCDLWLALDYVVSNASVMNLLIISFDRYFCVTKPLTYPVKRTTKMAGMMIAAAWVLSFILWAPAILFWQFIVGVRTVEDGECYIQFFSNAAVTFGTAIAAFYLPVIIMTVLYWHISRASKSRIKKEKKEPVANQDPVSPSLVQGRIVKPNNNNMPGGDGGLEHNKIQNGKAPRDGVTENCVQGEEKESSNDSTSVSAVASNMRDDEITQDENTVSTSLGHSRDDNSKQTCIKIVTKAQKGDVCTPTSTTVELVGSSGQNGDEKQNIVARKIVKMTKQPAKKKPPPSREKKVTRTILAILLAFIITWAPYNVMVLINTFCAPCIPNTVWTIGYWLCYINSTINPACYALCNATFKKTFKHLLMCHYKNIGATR
Summary of the method: (§3)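 Muscarinic binding, M1 in rat cortex with [3H]pirenzepine 0.5 nM and M2 in rat heart with [3H]QNB 0.05 nM.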

[10] = molecular target: T4, Muscarinic acetylcholine receptor M2 (Rattus norvegicus, UniProt P10980); experiment: as §2; summary of the method: as §3
T4 sequence (P10980 whole entry): T3 sequence (whole entry)

[11] = molecular target: T2, Muscarinic acetylcholine receptor M1; experiment: Binding affinity was measured against muscarinic (M1) receptor in rat using [3H]pirenzepine as radioligand
[12] = molecular target: T5, D(2) dopamine receptor (Rattus norvegicus, UniProt P61169); experiment: Binding affinity was measured against dopamine (D2) receptor in rat using [3H]spiperone as radioligand
[13] = molecular target: T6, Opioid receptor (Rattus norvegicus, UniProt P33533+P34975+P33535); experiment: Binding affinity was measured against opioid receptor in rat using [3H]naloxone as radioligand
[14] = molecular target: T4, Muscarinic acetylcholine receptor M2; experiment: Binding affinity was measured against muscarinic (M2) receptor at 10 uM in rat using [3H]QN as radioligand
[15] = molecular target: Glutamate NMDA receptor; experiment: Binding affinity was measured against phencyclidine (PCP) receptor in rat using [3H]TCP as radioligand
[16] = molecular target: T7, D(1A) dopamine receptor (Rattus norvegicus, UniProt P18901); experiment: Binding affinity was measured against dopamine receptor D1 in rat using [3H]SCH-23390 as radioligand
[17] = molecular target: T5, D(2) dopamine receptor; experiment: Iodo derivative shows a potent sigma binding ligand, had some affinity for D2 site in rat
[18] = molecular target: T2, Muscarinic acetylcholine receptor M1; experiment: Binding affinity was measured as selectivity for sigma-1 site over muscarinic (M1) receptor in rat using [3H]pirenzepine as radioligand
[19] = molecular target: T2, Muscarinic acetylcholine receptor M1; experiment: The nitro derivative RLH-033 shows significant selectivity for the [3H]-(=)-PENT site over muscarinic 1 in rat using [3H]pirenzepine as radioligand
[20] = molecular target: T5, D(2) dopamine receptor; experiment: The nitro derivative RLH-033 shows significant selectivity for the [3H]-(=)-PENT site over dopamine 2 in rat using [3H]SCH-23390 as radioligand
[21] = molecular target: T7, D(1A) dopamine receptor; experiment: The nitro derivative RLH-033 shows significant selectivity for the [3H]-(=)-PENT site over […] in rat using [3H]SCH-23390 as radioligand
[22] = molecular target: T4, Muscarinic acetylcholine receptor M2; experiment: The nitro derivative RLH-033 shows significant selectivity for the [3H]-(=)-PENT site over muscarinic 2 in rat using [3H]QN as radioligand
[23] = molecular target: T6, Opioid receptor; experiment: Binding affinity was measured as selectivity for sigma-1 site over opioid receptor in rat using [3H]naloxone as radioligand
[24] = molecular target: Glutamate NMDA receptor; experiment: Binding affinity was measured as selectivity for sigma-1 site over phencyclidine (PCP) receptor in rat using [3H]TCP as radioligand
[25] = molecular target: Sigma 2 receptor; experiment: Affinity at sigma-2 site by inhibition of [3H]1,3-di(2-tolyl)guanidine (DTG) binding in guinea pig brain.; set-up: species or system Cavia porcellus; summary of the method: as §1
[26] = molecular target: T1, Glutamate NMDA receptor (Rattus norvegicus); experiment: Binding affinity was measured against phencyclidine (PCP) receptor in rat using [3H]-TCP as radioligand at 10 uM

T7 sequence (P18901 whole entry): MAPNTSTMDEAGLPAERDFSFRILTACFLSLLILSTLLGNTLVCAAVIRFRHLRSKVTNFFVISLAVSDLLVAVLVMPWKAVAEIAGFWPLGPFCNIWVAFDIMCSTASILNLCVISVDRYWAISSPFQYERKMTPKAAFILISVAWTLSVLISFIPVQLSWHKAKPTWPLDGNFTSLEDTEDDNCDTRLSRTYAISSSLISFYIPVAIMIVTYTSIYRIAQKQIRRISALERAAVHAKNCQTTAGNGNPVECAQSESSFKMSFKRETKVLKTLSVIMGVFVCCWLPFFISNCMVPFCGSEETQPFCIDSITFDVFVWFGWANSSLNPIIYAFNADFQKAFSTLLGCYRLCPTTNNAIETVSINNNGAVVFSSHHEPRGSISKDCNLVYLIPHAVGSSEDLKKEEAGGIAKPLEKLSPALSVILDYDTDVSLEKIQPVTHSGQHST
Sequence of Opioid receptor (Rattus norvegicus) (P33533 whole entry, looked up): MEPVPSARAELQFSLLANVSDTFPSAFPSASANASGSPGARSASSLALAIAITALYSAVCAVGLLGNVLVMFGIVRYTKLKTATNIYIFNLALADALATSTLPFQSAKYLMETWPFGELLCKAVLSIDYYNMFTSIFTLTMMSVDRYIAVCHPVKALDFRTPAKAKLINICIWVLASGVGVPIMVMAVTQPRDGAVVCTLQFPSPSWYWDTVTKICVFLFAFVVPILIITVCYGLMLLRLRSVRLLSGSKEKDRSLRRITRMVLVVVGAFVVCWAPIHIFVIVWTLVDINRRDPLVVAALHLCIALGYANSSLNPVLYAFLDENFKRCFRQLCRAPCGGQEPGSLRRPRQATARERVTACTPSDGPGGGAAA
Sequence of Opioid receptor (Rattus norvegicus) (P33535 whole entry, looked up): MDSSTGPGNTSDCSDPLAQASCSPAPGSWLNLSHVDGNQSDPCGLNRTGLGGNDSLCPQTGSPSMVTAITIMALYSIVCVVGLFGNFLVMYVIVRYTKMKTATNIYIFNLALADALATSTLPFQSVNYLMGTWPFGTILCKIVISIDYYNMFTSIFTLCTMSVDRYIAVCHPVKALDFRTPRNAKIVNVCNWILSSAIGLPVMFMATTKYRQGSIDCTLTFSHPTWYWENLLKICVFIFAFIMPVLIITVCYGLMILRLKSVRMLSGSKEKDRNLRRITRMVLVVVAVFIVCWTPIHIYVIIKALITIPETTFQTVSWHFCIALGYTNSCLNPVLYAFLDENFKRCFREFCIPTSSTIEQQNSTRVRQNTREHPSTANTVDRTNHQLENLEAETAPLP
Sequence of Opioid receptor (Rattus norvegicus) (P34975 whole entry, looked up): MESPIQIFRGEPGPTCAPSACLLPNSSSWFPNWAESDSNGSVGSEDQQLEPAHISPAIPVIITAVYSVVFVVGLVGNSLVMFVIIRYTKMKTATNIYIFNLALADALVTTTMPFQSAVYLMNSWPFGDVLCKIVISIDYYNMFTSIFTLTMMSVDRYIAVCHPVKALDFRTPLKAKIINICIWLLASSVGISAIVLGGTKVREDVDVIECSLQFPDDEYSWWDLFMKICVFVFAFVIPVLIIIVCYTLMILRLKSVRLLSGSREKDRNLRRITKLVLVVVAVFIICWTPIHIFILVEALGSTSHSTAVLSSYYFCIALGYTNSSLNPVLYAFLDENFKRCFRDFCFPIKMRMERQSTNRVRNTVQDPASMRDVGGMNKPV
T5 sequence (P61169 whole entry): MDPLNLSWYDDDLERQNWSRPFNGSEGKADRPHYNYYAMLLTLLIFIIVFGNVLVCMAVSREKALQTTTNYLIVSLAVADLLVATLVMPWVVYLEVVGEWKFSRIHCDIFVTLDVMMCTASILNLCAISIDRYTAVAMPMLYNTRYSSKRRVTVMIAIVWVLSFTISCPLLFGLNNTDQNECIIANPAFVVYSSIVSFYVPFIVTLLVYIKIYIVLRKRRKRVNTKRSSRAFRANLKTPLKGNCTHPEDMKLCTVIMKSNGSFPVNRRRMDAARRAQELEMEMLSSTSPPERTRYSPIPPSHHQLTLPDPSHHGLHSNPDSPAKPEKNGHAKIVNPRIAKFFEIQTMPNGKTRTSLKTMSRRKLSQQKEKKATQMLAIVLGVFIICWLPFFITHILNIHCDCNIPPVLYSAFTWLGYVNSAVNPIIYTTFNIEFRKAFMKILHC

Structure (SMILES): O=C(OCCCCN1CCC(c2ccccc2)CC1)C1(c2ccccc2)CCCC1
- pKi [1]: 9.16
- pKi [2]: 5.51
- pKi [3]: 6.33

Structure (SMILES): O=C(OCCN1CCN(c2ccccc2)CC1)C1(c2ccc([N+](=O)[O-])cc2)CCCC1
- inhibition [4]: 19%
- pKi [1]: 7.52
- pKi [2]: 6.00
- inhibition [5]: 10%
- inhibition [6]: 25%
- pKi [3]: 6.30

Structure (SMILES): O=C(OCCCN1CCC(c2ccccc2)CC1)C1(c2ccc([N+](=O)[O-])cc2)CCCC1
- pKi [1]: 9.06

Structure (SMILES): COc1ccc(C2(C(=O)OCCCN3CCC(c4ccccc4)CC3)CCCC2)cc1
- pKi [1]: 8.77
- pKi [2]: 5.22
- pKi [3]: 6.00

Structure (SMILES): O=C(OCCN1CCC(c2ccccc2)CC1)C1(c2ccc(Cl)cc2)CCCC1
- pKi [1]: 7.62

Structure (SMILES): O=C(CCCN1CCC(O)(c2ccc(Cl)cc2)CC1)c1ccc(F)cc1
- inhibition [7]: 25%

Structure (SMILES): O=C(OCCN1CCN(c2ccccc2)CC1)C1(c2ccccc2)CCCC1
- inhibition [4]: 7%
- pKi [1]: 6.16
- inhibition [5]: 1%
- inhibition [6]: 43%
- pKi [8]: 5.83
- pKi [3]: < 6.30
- inhibition [9]: 98%

Structure (SMILES): O=C(OCCCN1CCC(c2ccccc2)CC1)C1(c2ccccc2)CCCC1
- pKi [1]: 8.93
- pKi [10]: 6.17
- pKi [2]: 5.00
- pKi [8]: 6.77
- pKi [3]: 5.92

Structure (SMILES): CC(C)=CCN1CC[C@]2(C)c3cc(O)ccc3C[C@H]1[C@H]2C (single isomer, unassigned) [(+)-PENTAZOCINE]
- pKi [11]: 6.65
- pKi [12]: < 5.30
- Ki [13]: 651 nM
- pKi [14]: 6.28
- pKi [15]: 5.38
- pKi [16]: < 5.30

Structure (SMILES): COc1ccc(C2(C(=O)OCCN3CCC(c4ccccc4)CC3)CCCC2)cc1
- pKi [1]: 7.50

Structure (SMILES): O=C(OCCN1CCC(c2ccccc2)CC1)C1(c2ccc(I)cc2)CCCC1
- pKi [1]: 7.28
- pKi [2]: < 6.00
- inhibition [5]: 8%
- inhibition [6]: 25%
- pKi [17]: 7.26

Structure (SMILES): N#Cc1ccc(C2(C(=O)OCCN3CCC(c4ccccc4)CC3)CCCC2)cc1
- pKi [1]: 7.57
- pKi [2]: < 6.00
- pKi [3]: 6.71

Structure (SMILES): O=C(OCCCN1CCC(c2ccccc2)CC1)C1(c2ccc(Cl)cc2)CCCC1
- pKi [1]: 8.36

Structure (SMILES): O=C(OCCN1CCN(c2ccccc2)CC1)C1(c2ccc(Cl)cc2)CCCC1
- pKi [1]: 6.12

Structure (SMILES): O=C(OCCN1CCC(c2ccccc2)CC1)C1(c2ccccc2)CCCC1
- inhibition [4]: 15%
- pKi [1]: 7.28
- pKi [2]: 5.31
- inhibition [5]: 8%
- inhibition [6]: 63%
- pKi [3]: 5.96
- inhibition [9]: 20%
- pKi [18]: 6.77

Structure (SMILES): O=C(OCCCCCN1CCC(c2ccccc2)CC1)C1(c2ccccc2)CCCC1
- pKi [1]: 8.98

Structure (SMILES): O=C(OCCN1CCC(c2ccccc2)CC1)C1(c2ccc([N+](=O)[O-])cc2)CCCC1
- pKi [19]: < 4.75
- inhibition [4]: 12%
- pKi [1]: 8.41
- pKi [20]: < 5.15
- pKi [10]: 5.77
- pKi [2]: 5.54
- inhibition [5]: 7%
- inhibition [6]: 42%
- pKi [21]: < 4.24
- pKi [3]: 6.46
- pKi [22]: < 4.47
- pKi [18]: 6.06

Structure (SMILES): O=C(OCCCCCCN1CCC(c2ccccc2)CC1)C1(c2ccccc2)CCCC1
- pKi [1]: 8.73

Structure (SMILES): COc1ccc2c(c1)[C@]13CCCC[C@@H]1[C@H](C2)N(C)CC3 [DEXTROMETHORPHAN]
- inhibition [7]: 2%
- pKi [14]: < 5.00

Structure (SMILES): Cc1ccccc1NC(=N)Nc1ccccc1C
- Ki [23]: 3950 nM
- inhibition [4]: 0%
- pKi [10]: 5.53
- pKi [2]: < 5.30
- pKi [8]: 6.13
- pKi [3]: < 5.30
- pKi [24]: 5.17

Structure (SMILES): O=C(OCCCN1CCC(c2ccccc2)CC1)C1(c2ccc(I)cc2)CCCC1
- pKi [1]: 8.19

Structure (SMILES): O=C(OCCN1CCN(c2ccccc2)CC1)C1(c2ccc(I)cc2)CCCC1
- pKi [1]: 6.53
- pKi [2]: 6.19
- inhibition [5]: 7%
- inhibition [6]: 25%
- pKi [3]: 6.67

Structure (SMILES): CCN(CC)CCOC(=O)C1(c2ccccc2)CCCC1
- inhibition [7]: 19%
- pKi [12]: < 6.30
- pKi [25]: 6.18
- pKi [16]: < 6.00
- inhibition [26]: 11%
